Measured values reported in ChEMBL document CHEMBL3608234, “Synthesis and antiviral evaluation of a novel series of homoserine-based inhibitors of the hepatitis C virus NS3/4A serine protease” (Bioorg Med Chem Lett, 2015).
Each block holds one compound with its values, some of them ahead of it.

Key:
[1] = Inhibition of full length HCV 1b Con1 NS3/4A protease using HiLyte Fluor 610 peptide substrate by biochemical FRET assay; design: species or system Hepatitis C virus (isolate Con1)
Summary of the method: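 Fluorescence (FRET) protease assay on full-length genotype 1b Con1 HCV NS3/4A with HiLyte Fluor 610 peptide substrate; IC50 from percent inhibition versus concentration by four-parameter sigmoidal non-linear regression.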

Hepatitis C virus = test: Antiviral activity against HCV Con1 infected in human GS4.1 cells containing HCV Con1 subgenomic replicon assessed as reduction in NS5A protein expression by ELISA method; assay type: functional, cell-based, Hepacivirus hominis; conditions: genotype 1b Con1
Summary of the method: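 Huh-7 cells carrying HCV Con1 subgenomic replicon (GS4.1); replication followed as NS5A protein expression by ELISA; EC50 from 50% inhibition versus concentration data fitted by four-parameter sigmoidal non-linear regression.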

[2] = Cytotoxicity against human GS4.1 cells assessed as induction of cell death; assay type: cell-based
Summary of the method: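 GS4.1 cells (Huh-7 with Con1 subgenomic replicon); CC50 taken as concentration giving 50% cell death, from death versus concentration data relative to blank control.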

[3] = Intrinsic clearance in rat liver microsomes incubated for 2 hrs; assay type: ADME; conditions: read-out: CLH
[4] = Intrinsic clearance in Cynomologus monkey liver microsomes incubated for 2 hrs; assay type: ADME, Macaca fascicularis; conditions: cynomolgus monkey, read-out: CLH
[5] = Intrinsic clearance in human liver microsomes incubated for 2 hrs; assay type: ADME; conditions: read-out: CLH
[6] = Clearance in rat liver S9 fraction incubated for 2 hrs; assay type: ADME, subcellular; conditions: read-out: CLH
Summary of the method: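 Rat liver S9 fraction incubation for 2 h; mean clearance from n = 2.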

Hepatocyte = test: Clearance in rat cryopreserved hepatocytes incubated for 2 hrs; assay type: ADME, cell-based
[7] = Intrinsic clearance in dog liver microsomes incubated for 2 hrs; assay type: ADME, Canis lupus familiaris; conditions: read-out: CLH
[8] = Half life in Sprague-Dawley rat at 2 mg/kg, iv; assay type: ADME, organism-based; conditions: in vivo
[9] = Cmax in Sprague-Dawley rat at 10 mg/kg, po; assay type: ADME, organism-based; design: dose 10 mg/kg, route oral; conditions: in vivo
[10] = Tmax in Sprague-Dawley rat at 10 mg/kg, po; assay type: ADME, organism-based; conditions: in vivo
[11] = AUC (infinity) in Sprague-Dawley rat at 10 mg/kg, po; assay type: ADME, organism-based; design: dose 10 mg/kg, route oral, time infinity; conditions: in vivo
Summary of the method: (§1)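 Male Sprague–Dawley rats were dosed intravenously at 2 mg/kg or orally at 10 mg/kg. Plasma concentration–time data were used to derive AUC to last time point (AUCt) and AUC extrapolated to infinity, reported in ng·h/mL.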

[12] = Clearance in Sprague-Dawley rat at 2 mg/kg, iv; assay type: ADME, organism-based; conditions: in vivo
[13] = AUCt in Sprague-Dawley rat at 2 mg/kg, iv; assay type: ADME, organism-based; conditions: in vivo; summary of the method: as §1
[14] = Half life in Sprague-Dawley rat at 10 mg/kg, po; assay type: ADME, organism-based; conditions: in vivo
[15] = Drug elimination in Sprague-Dawley rat at 2 mg/kg, iv; assay type: ADME, organism-based; conditions: in vivo
[16] = Tmax in Sprague-Dawley rat at 2 mg/kg, iv; assay type: ADME, organism-based; conditions: in vivo
[17] = Volume of distribution in Sprague-Dawley rat at 2 mg/kg, iv; assay type: ADME, organism-based; conditions: in vivo
[18] = Drug elimination in Sprague-Dawley rat at 10 mg/kg, po; assay type: ADME, organism-based; conditions: in vivo
[19] = Clearance in Sprague-Dawley rat at 10 mg/kg, po; assay type: ADME, organism-based; conditions: in vivo
[20] = Cmax in Sprague-Dawley rat at 2 mg/kg, iv; assay type: ADME, organism-based; design: dose 2 mg/kg, route intravenous; conditions: in vivo
Rattus norvegicus = test: Volume of distribution in Sprague-Dawley rat at 10 mg/kg, po; assay type: ADME, organism-based; conditions: in vivo
[21] = Oral bio availability in Sprague-Dawley rat at 10 mg/kg; assay type: ADME, organism-based; conditions: in vivo
[22] = AUC (infinity) in Sprague-Dawley rat at 2 mg/kg, iv; assay type: ADME, organism-based; design: dose 2 mg/kg, route intravenous, time infinity; conditions: in vivo; summary of the method: as §1
[23] = AUCt in Sprague-Dawley rat at 10 mg/kg, po; assay type: ADME, organism-based; conditions: in vivo; summary of the method: as §1

IC50 [1]: 19.8 nM | EC50 (Hepatitis C virus): 8200 nM
Compound: COc1ccc2c(OCC[C@@H]3NC(=O)N(C)CCCC/C=C\[C@@H]4C[C@@]4(C(=O)NS(=O)(=O)C4CC4)NC3=O)cc(-c3ccccc3)nc2c1
CC50 [2]: > 30000 nM

IC50 [1]: 41 nM | EC50 (Hepatitis C virus): 14600 nM
Compound: COc1ccc2c(OCC[C@@H]3NC(=O)N(C)CCCCC/C=C\[C@@H]4C[C@@]4(C(=O)NS(=O)(=O)C4CC4)NC3=O)cc(-c3ccccc3)nc2c1
CC50 [2]: 53000 nM

IC50 [1]: 1.2 nM | EC50 (Hepatitis C virus): 1040 nM
Compound: COc1ccc2c(OCC[C@@H]3NC(=O)N(C)CCCC/C=C\[C@@H]4C[C@@]4(C(=O)NS(=O)(=O)C4(C)CC4)NC3=O)cc(-c3csc(NC(C)C)n3)nc2c1
CC50 [2]: 37400 nM

IC50 [1]: 0.9 nM | microsomal CLint [3]: 155 µL/min/mg | EC50 (Hepatitis C virus): 44 nM
Compound: COc1ccc2c(OCC[C@@H]3NC(=O)N(C)CCCC/C=C\[C@@H]4C[C@@]4(C(=O)NS(=O)(=O)C4(C)CC4)NC3=O)cc(-c3nc(C(C)C)cs3)nc2c1
CC50 [2]: 6500 nM

IC50 [1]: 9.6 nM | EC50 (Hepatitis C virus): 1490 nM
Compound: COc1ccc2c(OCC[C@@H]3NC(=O)N(C)CCCC/C=C\[C@@H]4C[C@@]4(C(=O)NS(=O)(=O)C4CC4)NC3=O)cc(-c3nc(C(C)C)cs3)nc2c1F
CC50 [2]: > 75000 nM

IC50 [1]: 8 nM | EC50 (Hepatitis C virus): 555 nM
Compound: COc1ccc2c(OCC[C@@H]3NC(=O)N(C)CCCC/C=C\[C@@H]4C[C@@]4(C(=O)NS(=O)(=O)C4(C)CC4)NC3=O)cc(-c3nc(C(C)C)cs3)nc2c1F
CC50 [2]: 57100 nM

IC50 [1]: 1.7 nM | microsomal CLint [4]: 124 µL/min/mg | microsomal CLint [5]: 263 µL/min/mg | microsomal CLint [6]: 8.9 µL/min/mg | CLH (Hepatocyte): 19.1 µL/min/mg | microsomal CLint [3]: 36.6 µL/min/mg | microsomal CLint [7]: 25 µL/min/mg | EC50 (Hepatitis C virus): 76.5 nM
Compound: COc1ccc2c(OCC[C@@H]3NC(=O)N(C)CCCC/C=C\[C@@H]4C[C@@]4(C(=O)NS(=O)(=O)C4CC4)NC3=O)cc(-c3nc(C(C)C)cs3)nc2c1Cl
CC50 [2]: 40400 nM

half-life [8]: 1.25 h | IC50 [1]: 1.7 nM | Cmax [9]: 798 ng/mL | Tmax [10]: 0.75 h | AUC(0-inf) [11]: 2350 ng·h/mL | clearance [12]: 22.1 mL/min/kg | microsomal CLint [4]: 480 µL/min/mg | microsomal CLint [5]: 215 µL/min/mg | AUC(0-t) [13]: 1520 ng·h/mL | half-life [14]: 2.53 h | k el [15]: 0.000158 s⁻¹ | microsomal CLint [6]: 7.6 µL/min/mg | Tmax [16]: 6.6 min | Vd [17]: 2.42 L/kg | k el [18]: 7.78e-05 s⁻¹ | CLH (Hepatocyte): 12.6 µL/min/mg | microsomal CLint [3]: 20.7 µL/min/mg | CL/F [19]: 72.4 mL/min/kg | Cmax [20]: 2670 ng/mL | microsomal CLint [7]: 19.5 µL/min/mg | Vd (Rattus norvegicus): 16.04 L/kg | EC50 (Hepatitis C virus): 28.7 nM | bioavailability [21]: 27% | AUC(0-inf) [22]: 1510 ng·h/mL | AUC(0-t) [23]: 2060 ng·h/mL
Compound: COc1ccc2c(OCC[C@@H]3NC(=O)N(C)CCCC/C=C\[C@@H]4C[C@@]4(C(=O)NS(=O)(=O)C4(C)CC4)NC3=O)cc(-c3nc(C(C)C)cs3)nc2c1Cl
CC50 [2]: 37400 nM

IC50 [1]: 0.6 nM | microsomal CLint [3]: 16.5 µL/min/mg | EC50 (Hepatitis C virus): 20.5 nM
Compound: COc1ccc2c(OCC[C@@H]3NC(=O)N(C)CCCC/C=C\[C@@H]4C[C@@]4(C(=O)NS(=O)(=O)C4(C)CC4)NC3=O)cc(-c3nc(C(C)C)cs3)nc2c1Br
CC50 [2]: 28300 nM

IC50 [1]: 2.3 nM | microsomal CLint [3]: 9.3 µL/min/mg | EC50 (Hepatitis C virus): 85 nM
Compound: COc1ccc2c(OCC[C@@H]3NC(=O)N(C)CCCC/C=C\[C@@H]4C[C@@]4(C(=O)NS(=O)(=O)C4(C)CC4)NC3=O)cc(-c3nc(C(C)C)cs3)nc2c1C
CC50 [2]: 31900 nM

IC50 [1]: 2 nM | microsomal CLint [3]: 21 µL/min/mg | EC50 (Hepatitis C virus): 50 nM
Compound: COc1ccc2c(OCC[C@@H]3NC(=O)N(C)CCCC/C=C\[C@@H]4C[C@@]4(C(=O)NS(=O)(=O)C4(C)CC4)NC3=O)cc(-n3ccc(C(C)C)n3)nc2c1C
CC50 [2]: 25600 nM

IC50 [1]: 1.1 nM | EC50 (Hepatitis C virus): 43.4 nM
Compound: COc1ccc2c(OCC[C@@H]3NC(=O)N(C)CCCC/C=C\[C@@H]4C[C@@]4(C(=O)NS(=O)(=O)C4(C)CC4)NC3=O)cc(-n3ccc(C(C)C)n3)nc2c1Cl
CC50 [2]: 31000 nM

IC50 [1]: 3 nM | EC50 (Hepatitis C virus): 485 nM
Compound: CCn1cc(-c2cc(OCC[C@@H]3NC(=O)N(C)CCCC/C=C\[C@@H]4C[C@@]4(C(=O)NS(=O)(=O)C4(C)CC4)NC3=O)c3ccc(OC)c(C)c3n2)cn1
CC50 [2]: 36700 nM
